ChEMBL document CHEMBL1687712, “Antiviral effects of lamivudine, emtricitabine, adefovir dipivoxil, and tenofovir disoproxil fumarate administered orally alone and in combination to woodchucks with chronic woodchuck hepatitis virus infection” (Antimicrob Agents Chemother, 2008)
Activity calls are given as the source filed them. The calls are words filed in the database; no cut-off is given here.

Legend:
[1] = tested on: Woodchuck hepatitis virus; test: Antiviral activity against Woodchuck hepatitis virus infected in woodchuck assessed as reduction of viral antigen level in serum at 15 mg/kg, po qd for 48 weeks measured on 60th week (reference value: 3.3 +/- 1.6 log10 ng/ml); assay type: functional
Marmota monax [2] = test: Toxicity in Woodchuck hepatitis virus infected woodchuck assessed as change in body weight at 15 mg/kg, po qd for 48 weeks measured up to 60 weeks; assay type: organism-based; parameters: dose 15 mg/kg, route oral; settings: in vivo
How it was run: (§1)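 Chronic WHV-carrier woodchucks, 5 per group, were dosed orally once daily in liquid diet for 48 weeks, with a placebo diet-only group. Body weights were monitored. Complete blood counts were taken 2 weeks pretreatment, at weeks 12, 36 and 48 of treatment, and 12 weeks after withdrawal. Values were compared with placebo controls.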

[3] = tested on: Woodchuck hepatitis virus; test: Antiviral activity against Woodchuck hepatitis virus infected in woodchuck assessed as reduction of viral RNA level per ug of total cell DNA at 15 mg/kg, po qd for 48 weeks (reference value: 34 +/- 20 pg); assay type: functional
How it was run: (§2)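 Chronic WHV-carrier woodchucks, 5 per group, 15 mg/kg/day oral once daily for 48 weeks in liquid diet. Needle liver biopsies were snap-frozen in liquid nitrogen and stored at −70°C. Hepatic WHV DNA replicative intermediates were quantified by Southern blot (pg/μg total cell DNA) and WHV RNA by Northern blot; group means ± SD were compared with pretreatment and placebo.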

Marmota monax [4] = test: Toxicity in Woodchuck hepatitis virus infected woodchuck assessed as increase of liver aspartate aminotransferase activity at 15 mg/kg, po qd for 48 weeks; assay type: organism-based; parameters: dose 15 mg/kg, route oral; settings: in vivo, 8064 h
How it was run: (§3)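 Woodchucks chronically infected with WHV, 5 per group, received oral drug once daily in liquid diet for 48 weeks; placebo got diet only. Serum chemistry (GGT, ALP, ALT, AST, SDH, among others) was run 2 weeks pretreatment, at week 0, every other week to week 12, then monthly to week 48. Sampling continued at 2, 4, 6, 8 and 12 weeks post-treatment.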

[5] = tested on: Woodchuck hepatitis virus; test: Antiviral activity against Woodchuck hepatitis virus infected in woodchuck assessed as frequency of hepatocytes expressing viral antigen at 15 mg/kg, po qd for 48 weeks measured on 60th week; assay type: functional, Hepatocyte
How it was run: (§4)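 Chronic WHV-carrier woodchucks, 5 per group, given 15 mg/kg/day orally once daily for 48 weeks in liquid diet; placebo is diet alone. Liver biopsies at pretreatment, weeks 12, 36, 48 and 12 weeks after withdrawal. Cytoplasmic WHsAg staining scored 0–4: 1 ≤1%, 2 ≤2%, 3 ≤5%, 4 ≥10% of hepatocytes.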

Marmota monax [6] = test: Toxicity in Woodchuck hepatitis virus infected woodchuck assessed as increase of liver alanine aminotransferase activity at 15 mg/kg, po qd for 48 weeks; assay type: organism-based; parameters: dose 15 mg/kg, route oral; settings: in vivo, 8064 h; how it was run: as §3
[7] = tested on: Woodchuck hepatitis virus; test: Antiviral activity against Woodchuck hepatitis virus infected in woodchuck assessed as reduction of viral antigen level in serum at 15 mg/kg, po qd for 48 weeks (reference value: 3.8 +/- 1.3 log10 ng/ml); assay type: functional
Marmota monax [8] = test: Toxicity in Woodchuck hepatitis virus infected woodchuck assessed as increase of liver sorbitol dehydrogenase activity at 15 mg/kg, po qd measured on 4 to 24 weeks on 48 week study; assay type: organism-based; parameters: dose 15 mg/kg, route oral; settings: in vivo; how it was run: as §3
[9] = tested on: Woodchuck hepatitis virus; test: Antiviral activity against Woodchuck hepatitis virus infected in woodchuck assessed as reduction of viral DNA replicative intermediate level per ug of total cell DNA at 15 mg/kg, po qd for 48 weeks (reference value: 995 +/- 736 pg); assay type: functional; how it was run: as §2
[10] = tested on: Woodchuck hepatitis virus; test: Antiviral activity against Woodchuck hepatitis virus infected in woodchuck assessed as reduction of viral RNA level per ug of total cell DNA at 15 mg/kg, po qd measured on 36th week on 48 weeks study (reference value: 33 +/- 21 pg); assay type: functional; how it was run: as §2
[11] = tested on: Woodchuck hepatitis virus; test: Antiviral activity against Woodchuck hepatitis virus infected in woodchuck assessed as reduction of viral antigen level in serum at 15 mg/kg, po qd measured on 36th week on 48 weeks study (reference value: 3.8 +/- 1.3 log10 ng/ml); assay type: functional
[12] = tested on: Woodchuck hepatitis virus; test: Antiviral activity against Woodchuck hepatitis virus infected in woodchuck assessed as frequency of hepatocytes expressing viral antigen at 15 mg/kg, po qd measured on 36th week on 48 weeks study; assay type: functional, Hepatocyte; how it was run: as §4
[13] = tested on: Woodchuck hepatitis virus; test: Antiviral activity against Woodchuck hepatitis virus infected in woodchuck assessed as absent of lesion in portal hepatitis at 15 mg/kg, po qd measured on 12th week on 48 weeks study; assay type: functional, organism-based; parameters: dose 15 mg/kg
How it was run: (§5)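 Adult chronic WHV-carrier woodchucks (neonatally inoculated), 5 per group, given drug once daily by dose syringe in semisynthetic liquid diet, for 48 weeks; placebo got diet alone. Ultrasound-guided needle liver biopsies under ketamine/xylazine anesthesia at pretreatment, weeks 12, 36, 48 and 12 weeks post-withdrawal. Biopsies were formalin-fixed, paraffin-embedded and H&E stained. Portal and lobular hepatitis were graded 0 (absent) to 4 (most severe).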

[14] = tested on: Woodchuck hepatitis virus; test: Antiviral activity against Woodchuck hepatitis virus infected in woodchuck assessed as reduction of viral DNA replicative intermediate level per ug of total cell DNA at 15 mg/kg, po qd for 48 weeks measured on 60th week (reference value: 979 pg); assay type: functional; how it was run: as §2
Marmota monax [15] = test: Toxicity in Woodchuck hepatitis virus infected woodchuck assessed as effect on hematological parameters at 15 mg/kg, po qd for 48 weeks measured up to 60 weeks; assay type: organism-based; parameters: dose 15 mg/kg, route oral; settings: in vivo; how it was run: as §1
[16] = tested on: Woodchuck hepatitis virus; test: Antiviral activity against Woodchuck hepatitis virus infected in woodchuck assessed as reduction of viral DNA replicative intermediate level per ug of total cell DNA at 15 mg/kg, po qd measured on 36th week on 48 weeks study (reference value: 1132 +/- 738 pg); assay type: functional; how it was run: as §2
Marmota monax [17] = test: Toxicity in Woodchuck hepatitis virus infected woodchuck assessed as increase of liver sorbitol dehydrogenase activity at 15 mg/kg, po qd measured on 28 to 48 weeks on 48 week study; assay type: organism-based; parameters: dose 15 mg/kg, route oral; settings: in vivo; how it was run: as §3
[18] = tested on: Woodchuck hepatitis virus; test: Antiviral activity against Woodchuck hepatitis virus infected in woodchuck assessed as reduction of viral antigen level in serum at 15 mg/kg, po qd measured on 12th week on 48 weeks study (reference value: 4.3 +/- 1.5 log10 ng/ml); assay type: functional
[19] = tested on: Woodchuck hepatitis virus; test: Antiviral activity against Woodchuck hepatitis virus infected in woodchuck assessed as absent of lesion in portal hepatitis at 15 mg/kg, po qd for 48 weeks; assay type: functional, organism-based; parameters: dose 15 mg/kg; how it was run: as §5
[20] = tested on: Woodchuck hepatitis virus; test: Antiviral activity against Woodchuck hepatitis virus infected in woodchuck assessed as reduction of viral antigen positive hepatocytes at 15 mg/kg, po qd measured on 12th week on 48 weeks study (reference value: 55 +/- 32 %); assay type: functional, Hepatocyte; parameters: scale not given: the % may be the effect or the level left
How it was run: (§6)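 Chronic WHV-carrier woodchucks, 5 per group, 15 mg/kg/day oral once daily for 48 weeks in liquid diet. Liver biopsies were taken at pretreatment, weeks 12, 36, 48 and week 60. Percentage of hepatocytes positive for WHcAg was given as group mean ± SD and compared with pretreatment and placebo.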

[21] = tested on: Woodchuck hepatitis virus; test: Antiviral activity against Woodchuck hepatitis virus infected in woodchuck assessed as reduction of viral RNA level per ug of total cell DNA at 15 mg/kg, po qd for 48 weeks measured on 60th week (reference value: 27 pg); assay type: functional; how it was run: as §2
[22] = tested on: Woodchuck hepatitis virus; test: Antiviral activity against Woodchuck hepatitis virus infected in woodchuck assessed as frequency of hepatocytes expressing viral antigen at 15 mg/kg, po qd measured on 12th week on 48 weeks study; assay type: functional, Hepatocyte; how it was run: as §4
[23] = tested on: Woodchuck hepatitis virus; test: Antiviral activity against Woodchuck hepatitis virus infected in woodchuck assessed as reduction of viral RNA level per ug of total cell DNA at 15 mg/kg, po qd measured on 12th week on 48 weeks study (reference value: 46 +/- 25 pg); assay type: functional; how it was run: as §2
[24] = tested on: Woodchuck hepatitis virus; test: Antiviral activity against Woodchuck hepatitis virus infected in woodchuck assessed as frequency of hepatocytes expressing viral antigen at 15 mg/kg, po qd for 48 weeks; assay type: functional, Hepatocyte; how it was run: as §4
[25] = tested on: Woodchuck hepatitis virus; test: Antiviral activity against Woodchuck hepatitis virus infected in woodchuck assessed as reduction of viral antigen positive hepatocytes at 15 mg/kg, po qd for 48 weeks measured on 60th week (reference value: 26 %); assay type: functional, Hepatocyte; parameters: scale not given: the % may be the effect or the level left; how it was run: as §6
Marmota monax [26] = test: Toxicity in Woodchuck hepatitis virus infected woodchuck assessed as increase of liver alkaline phosphatase activity at 15 mg/kg, po qd for 48 weeks; assay type: organism-based; parameters: dose 15 mg/kg, route oral; settings: in vivo, 8064 h; how it was run: as §3
[27] = tested on: Woodchuck hepatitis virus; test: Antiviral activity against Woodchuck hepatitis virus infected in woodchuck assessed as reduction of viral DNA replicative intermediate level per ug of total cell DNA at 15 mg/kg, po qd measured on 12th week on 48 weeks study (reference value: 1495 +/- 890 pg); assay type: functional; how it was run: as §2
[28] = tested on: Woodchuck hepatitis virus; test: Antiviral activity against Woodchuck hepatitis virus infected in woodchuck assessed as reduction of viral antigen positive hepatocytes at 15 mg/kg, po qd measured on 36th week on 48 weeks study (reference value: 41 +/- 25 %); assay type: functional, Hepatocyte; parameters: scale not given: the % may be the effect or the level left; how it was run: as §6
Marmota monax [29] = test: Toxicity in Woodchuck hepatitis virus infected woodchuck assessed as increase of serum gamma-glutamyltransferase activity at 15 mg/kg, po qd for 48 weeks; assay type: organism-based; parameters: dose 15 mg/kg, route oral; settings: in vivo, 8064 h; how it was run: as §3
[30] = tested on: Woodchuck hepatitis virus; test: Antiviral activity against Woodchuck hepatitis virus infected in woodchuck assessed as reduction of viral antigen positive hepatocytes at 15 mg/kg, po qd for 48 weeks study (reference value: 35 +/- 27 %); assay type: functional, Hepatocyte; parameters: scale not given: the % may be the effect or the level left; how it was run: as §6
Marmota monax [31] = test: Toxicity in Woodchuck hepatitis virus infected woodchuck assessed as increase of liver alanine aminotransferase activity at 15 mg/kg, po qd measured on 4 to 24 weeks on 48 week study; assay type: organism-based; parameters: dose 15 mg/kg, route oral; settings: in vivo; how it was run: as §3
[32] = tested on: Woodchuck hepatitis virus; test: Antiviral activity against Woodchuck hepatitis virus infected in woodchuck assessed as absent of lesion in lobular hepatitis at 15 mg/kg, po qd measured on 12th week on 48 weeks study; assay type: functional, organism-based; parameters: dose 15 mg/kg; how it was run: as §5

| Structure (SMILES) | Activity [1] | Activity (Marmota monax [2]) | Activity [3] | Activity (Marmota monax [4]) | Activity [5] | Activity (Marmota monax [6]) | Activity [7] | Activity (Marmota monax [8]) | Activity [9] | Activity [10] | Activity [11] | Activity [12] | Activity [13] | Activity [14] | Activity (Marmota monax [15]) | Activity [16] | Activity (Marmota monax [17]) | Activity [18] | Activity [20] | Activity [21] | further results |
| --- | --- | --- | --- | --- | --- | --- | --- | --- | --- | --- | --- | --- | --- | --- | --- | --- | --- | --- | --- | --- | --- |
| Nc1nc(=O)n([C@@H]2CS[C@H](CO)O2)cc1F [EMTRICITABINE] | 4.7 log10ng/ml | Non-toxic | 35 pg | Toxic | 10% | Toxic | 4.4 log10ng/ml | Toxic | 428 pg | 43 pg | 4.5 log10ng/ml | 10% | Active | 1239 pg | Non-toxic | 644 pg | Toxic | 4.5 log10ng/ml | 47% | 48 pg | Activity [19]: Active; Activity [22]: 2%; Activity [23]: 42 pg; Activity [24]: 10%; Activity [25]: 64%; Activity (Marmota monax [26]): Toxic; Activity [27]: 845 pg; Activity [28]: 63%; Activity (Marmota monax [29]): Toxic; Activity [30]: 40%; Activity (Marmota monax [31]): Toxic |
| Nc1ccn([C@@H]2CS[C@H](CO)O2)c(=O)n1 [LAMIVUDINE] | 4.6 log10ng/ml | Non-toxic | 33 pg | Toxic | 5% | Toxic | 4.4 log10ng/ml | Toxic | 413 pg | 47 pg | 5.2 log10ng/ml | 5% | Active | 1063 pg | Non-toxic | 1133 pg | Toxic | 4.7 log10ng/ml | 39% | 46 pg | Activity [22]: 1%; Activity [23]: 39 pg; Activity [24]: 5%; Activity [25]: 48%; Activity (Marmota monax [26]): Toxic; Activity [27]: 982 pg; Activity [28]: 59%; Activity (Marmota monax [29]): Toxic; Activity [30]: 36%; Activity [32]: Active; Activity (Marmota monax [31]): Toxic |
